Values belong to the molecule of their own block, whether it stands above or below them. Active and inactive are the calls of the source. The calls are words filed in the database; no cut-off is given here.
Assays:
[1] = Antiinflammatory activity in mouse RAW264.7 cells assessed as inhibition of LPS-induced NO production pretreated for 30 mins followed by LPS stimulation for 24 hrs by Griess assay; type: functional, cell-based
Summary of the method: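 Cells seeded at 5 × 10^4 per well, grown 24 h, pretreated 30 min, then stimulated with 500 ng/mL LPS for 24 h; 0.5% DMSO vehicle in all wells; LPS-only and unstimulated blanks included; L-NIL as positive control. Medium reacted with Griess reagent, absorbance at 540 nm; IC50 reported.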

RAW264.7 [2] = assay: Inhibition of LPS-induced NF-kappaB (unknown origin) transactivation expressed in mouse RAW264.7 cells at 20 uM pretreated for 30 mins followed by LPS stimulation for 6 hrs by luciferase reporter gene assay; type: cell-based; conditions: Homo sapiens
Summary of the method: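 RAW 264.7/NF-κB-luc cells (RAW 264.7 stably carrying an NF-κB-driven luciferase reporter), kept in DMEM with 10% FBS, penicillin/streptomycin and 500 μg/mL G418. Seeded at 5 × 10^5 per well for 24 h, then compound for 30 min before LPS 500 ng/mL for 6 h; DMSO 0.5% vehicle, PDTC 20 μM positive control. Firefly luminescence read on lysates; means ± SD of three independent experiments.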

[3] = biological target: Transcription factor p65 (Mus musculus) (UniProt Q04207); assay: Inhibition of LPS-induced NF-kappaB p65 subunit translocation into nucleus of mouse RAW264.7 cells at 10 uM pretreated for 30 mins followed by LPS stimulation for 3 hrs by DAPI staining based immunofluorescence assay; type: cell-based
Summary of the method: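 Cells at 1 × 10^5/mL plated overnight, pretreated 30 min, then LPS 500 ng/mL for 3 h; fixed in 4% formaldehyde, permeabilized with 1% Triton X-100, blocked in 5% BSA, anti-p65 (1:100) overnight at 4 °C, Alexa 594 secondary, DAPI nuclei. High-content imaging; nuclear minus cytoplasmic fluorescence; three independent experiments.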

Mus musculus [4] = assay: Antiinflammatory activity in TPA-induced ear edema BALB/c mouse model assessed as reduction in epidermal hyperplasia at 10 mg/ml applied topically pretreated for 30 mins followed by TPA exposure measured after 4 hrs by hematoxylin and eosin staining based light microscopic method; type: functional, tissue-based
Summary of the method: (§1)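 Right ear pretreated topically (2.5, 5, 10 mg/mL) 30 min before TPA for 4 h; left ear acetone only; 1% hydrocortisone as positive control. Ears fixed in 4% paraformaldehyde, paraffin-embedded, cut at 4 μm, H&E stained; representative area examined qualitatively by light microscopy at 200×; n = 8 mice per group.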

RAW264.7 [5] = assay: Inhibition of NF-kappaB in mouse RAW264.7 cells assessed as reduction in LPS-induced IL-6 level pretreated for 30 mins followed by LPS stimulation for 24 hrs by ELISA; type: cell-based
Summary of the method: (§2)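 Pretreatment at 0.3, 1, 3 or 9 μM for 30 min, then LPS 500 ng/mL for 24 h; culture supernatant assayed for TNF-α and IL-6 by ELISA kits; means ± SD of three independent experiments.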

RAW264.7 [6] = assay: Inhibition of NF-kappaB in mouse RAW264.7 cells assessed as reduction in LPS-induced COX2 expression at 1 to 9 uM pretreated for 30 mins followed by LPS stimulation for 12 hrs by Western blot analysis; type: cell-based
Summary of the method: (§3)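 Cells 5 × 10^5 per well grown 24 h, serum-starved 12 h, pretreated 30 min, then LPS 500 ng/mL for 12 h. Lysates protein-normalized by BCA, 10% SDS-PAGE, PVDF, anti-iNOS or anti-COX-2 (1:1000) overnight at 4 °C, ECL detection; β-tubulin loading control.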

Mus musculus [7] = assay: Antiinflammatory activity in BALB/c mouse assessed as inhibition of TPA-induced ear edema applied topically pretreated for 30 mins followed by TPA exposure measured after 4 hrs; type: functional
Summary of the method: (§4)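 Topical dosing of right ear at 2.5, 5 or 10 mg/mL, 30 min before TPA; left ear given acetone only as solvent control; 1% hydrocortisone as positive control. Mice killed 4 h after TPA, 7 mm central punches taken from both ears and weighed; edema rate (%) = [(weight right − weight left)/weight left] × 100%. n = 8 mice per group.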

RAW264.7 [8] = assay: Inhibition of LPS-induced NF-kappaB (unknown origin) transactivation expressed in mouse RAW264.7 cells pretreated for 30 mins followed by LPS stimulation for 6 hrs by luciferase reporter gene assay; type: cell-based; conditions: Homo sapiens
Summary of the method: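 RAW 264.7 line stably carrying NF-κB-driven firefly luciferase, maintained with 500 μg/mL G418; seeded 5 × 10^5 per well, 24 h, pretreated 30 min at 2.5–20 μM, then 500 ng/mL LPS for 6 h; 0.5% DMSO vehicle; 20 μM PDTC positive control. Lysate luminescence read; three independent experiments, means ± SD.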

RAW264.7 [9] = assay: Inhibition of NF-kappaB in mouse RAW264.7 cells assessed as reduction in LPS-induced TNF-alpha level pretreated for 30 mins followed by LPS stimulation for 24 hrs by ELISA; type: cell-based; summary of the method: as §2
RAW264.7 [10] = assay: Inhibition of NF-kappaB in mouse RAW264.7 cells assessed as reduction in LPS-induced iNOS protein expression pretreated for 30 mins followed by LPS stimulation for 12 hrs by Western blot analysis; type: cell-based; summary of the method: as §3
RAW264.7 [11] = assay: Inhibition of NF-kappaB in mouse RAW264.7 cells assessed as reduction in LPS-induced degradation of IkappaB-alpha pretreated for 30 mins followed by LPS stimulation for 1 hr by Western blot analysis; type: cell-based
Summary of the method: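 Serum-starved (12 h) cells pretreated 30 min at 2.5, 5 or 10 μM or 0.5% DMSO, then LPS 500 ng/mL for 1 h; Western blot for IκB-α and phospho-IκB-α (1:1000, 4 °C overnight), ECL, β-tubulin loading control; bands quantified from three independent experiments.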

Mus musculus [12] = assay: Antiinflammatory activity in BALB/c mouse assessed as inhibition of TPA-induced ear edema at 10 mg/ml applied topically pretreated for 30 mins followed by TPA exposure measured after 4 hrs; type: functional; summary of the method: as §4
Mus musculus [13] = assay: Antiinflammatory activity in TPA-induced ear edema BALB/c mouse model assessed as reduction in inflammatory cell infilteration at 10 mg/ml applied topically pretreated for 30 mins followed by TPA exposure measured after 4 hrs by hematoxylin and eosin staining based light microscopic method; type: functional, tissue-based; summary of the method: as §1
Mus musculus [14] = assay: Antiinflammatory activity in TPA-induced ear edema BALB/c mouse model assessed as reduction in epidermal hyperplasia applied topically pretreated for 30 mins followed by TPA exposure measured after 4 hrs by hematoxylin and eosin staining based light microscopic method; type: functional, tissue-based; summary of the method: as §1
Mus musculus [15] = assay: Antiinflammatory activity in TPA-induced ear edema BALB/c mouse model assessed as reduction in inflammatory cell infilteration applied topically pretreated for 30 mins followed by TPA exposure measured after 4 hrs by hematoxylin and eosin staining based light microscopic method; type: functional, tissue-based; summary of the method: as §1

Chain of Transcription factor p65 (Mus musculus) (Q04207 whole entry): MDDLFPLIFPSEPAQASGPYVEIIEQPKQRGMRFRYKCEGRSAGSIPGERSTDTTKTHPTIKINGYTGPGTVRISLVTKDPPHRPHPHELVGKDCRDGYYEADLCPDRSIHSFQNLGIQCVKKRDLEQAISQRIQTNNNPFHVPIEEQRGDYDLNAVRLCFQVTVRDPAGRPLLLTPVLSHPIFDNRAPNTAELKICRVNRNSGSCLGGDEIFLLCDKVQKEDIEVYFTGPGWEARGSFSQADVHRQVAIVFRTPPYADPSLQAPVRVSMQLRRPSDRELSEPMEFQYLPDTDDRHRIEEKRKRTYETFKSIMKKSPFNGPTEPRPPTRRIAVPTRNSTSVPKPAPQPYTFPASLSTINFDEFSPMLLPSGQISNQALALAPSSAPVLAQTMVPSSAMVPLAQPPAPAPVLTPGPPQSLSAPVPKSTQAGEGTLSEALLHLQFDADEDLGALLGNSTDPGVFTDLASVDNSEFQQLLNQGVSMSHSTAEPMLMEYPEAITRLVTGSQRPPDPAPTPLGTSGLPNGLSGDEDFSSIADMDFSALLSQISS

Structure (SMILES): C=C1[C@H]2C[C@H]2[C@]2(C)C[C@@H]3OC(=O)C(C)=C3C[C@@H]12
IC50 [1]: > 50 µM

Structure (SMILES): C=C1[C@H]2C[C@H]2[C@]2(C)[C@H](O)[C@]3(OC)OC(=O)C(C)=C3C[C@@H]12
IC50 [1]: > 50 µM

Structure (SMILES): C=C1[C@H]2C[C@H]2[C@]2(C)[C@H](O)[C@@]3(OC)OC(=O)C(C)=C3C[C@@H]12
IC50 [1]: > 50 µM

Structure (SMILES): S=C(S)N1CCCC1
inhibition (RAW264.7 [2]): Active

Structure (SMILES): CC1=C2CC3=C(CO)[C@H]4C[C@H]4[C@]3(C)C[C@@H]2OC1=O [CHLORAJAPOLIDE C]
IC50 [1]: > 50 µM

Structure (SMILES): C[C@]12CCC(=O)C=C1CC[C@@H]1[C@@H]2[C@@H](O)C[C@@]2(C)[C@H]1CC[C@]2(O)C(=O)CO [HYDROCORTISONE]
Activity (Mus musculus [14]): Active | inhibition (INH) (Mus musculus [7]): 56.33% | Activity (Mus musculus [15]): Active

Structure (SMILES): C=C1[C@H]2C[C@H]2[C@]2(C)C[C@@H]3OC(=O)C(C)=C3C[C@]12O [SARCANDRALACTONE A]
IC50 [1]: > 50 µM

Now from value to molecule, other results behind:

IC50 [1]: 35.4 µM
Structure (SMILES): C=C1[C@H]2C[C@H]2[C@@]2(C)[C@H]1CC1=C(C)C(=O)O[C@@]1(O)[C@H]2O

IC50 [1]: 7.5 µM
Structure (SMILES): CC(=N)NCCCC[C@H](N)C(=O)O [L-NIL]

IC50 [1]: > 50 µM
Structure (SMILES): C=C1[C@H]2C[C@H]2[C@]2(C)C=C3OC(=O)C(C)=C3C[C@@]12O

IC50 [1]: 33.2 µM
Structure (SMILES): C=C1[C@H]2C[C@H]2[C@]2(C)C=C3OC(=O)C(C)=C3C[C@@H]12 [CHLORANTHALACTONE A]

inhibition [3]: Active | IC50 [1]: 1.4 µM
Structure (SMILES): C=C1[C@H]2C[C@H]2[C@]2(C)C=C3OC(=O)C(C)=C3[C@H](OC(C)=O)[C@@H]12
Activity (Mus musculus [4]): Active | inhibition (RAW264.7 [5]): Dose-dependent effect | inhibition (RAW264.7 [6]): Active | inhibition (Mus musculus [7]): Dose-dependent effect | inhibition (RAW264.7 [8]): Dose-dependent effect | inhibition (RAW264.7 [9]): Dose-dependent effect | inhibition (RAW264.7 [10]): Dose-dependent effect | inhibition (RAW264.7 [11]): Dose-dependent effect | inhibition at 10000 µg/mL (Mus musculus [12]): 23.5% | Activity (Mus musculus [13]): Active
